Key:
Carbonic anhydrase = target: T1, Carbonic anhydrase (Candida albicans (strain SC5314 / ATCC MYA-2876) (Yeast), UniProt Q5AJ71); assay: Inhibition of Candida albicans Nce103
T1 sequence (Q5AJ71 whole entry): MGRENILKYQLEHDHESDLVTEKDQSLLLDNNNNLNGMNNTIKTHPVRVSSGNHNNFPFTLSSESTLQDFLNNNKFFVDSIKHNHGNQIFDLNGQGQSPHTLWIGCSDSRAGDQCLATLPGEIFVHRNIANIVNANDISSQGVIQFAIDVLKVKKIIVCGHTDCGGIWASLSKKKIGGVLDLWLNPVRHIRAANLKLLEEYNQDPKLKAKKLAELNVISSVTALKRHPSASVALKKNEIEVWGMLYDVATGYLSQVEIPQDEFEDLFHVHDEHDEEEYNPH
How it was run: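 Recombinant purified C. albicans Nce103. Stopped-flow CO2 hydration assay with phenol red indicator (0.2 mM) read at 557 nm. Tris buffer pH 8.3 with 20 mM Na2SO4 or NaClO4 for ionic strength. CO2 1.7–17 mM. Initial rates over 10–100 s, uncatalyzed rate subtracted. Enzyme and inhibitor preincubated 15 min at room temperature. Ki by non-linear least squares from three assays.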

[1] = Inhibition of Cryptococcus neoformans Can2
How it was run: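 Recombinant purified Can2. Stopped-flow CO2 hydration assay read with 0.2 mM phenol red at 557 nm, in TRIS pH 8.3 with 20 mM NaClO4 or Na2SO4 for ionic strength. Initial rates followed over 10–100 s, CO2 1.7–17 mM, uncatalyzed rate subtracted. Enzyme and inhibitor preincubated 15 min at room temperature. Ki from non-linear least squares, mean of at least three determinations.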

Carbonic anhydrase 2 = Carbonic anhydrase 2 (Homo sapiens, UniProt P00918); assay: Inhibition of human carbonic anhydrase2

Structure (SMILES) | Ki (Carbonic anhydrase) [µM] | Ki [1] [µM] | Ki (Carbonic anhydrase 2) [µM]
O=C(O)c1c(F)c(F)cc(F)c1F | 61.6 | 49.1 | –
O=C([O-])C[C@H](O)C(=O)[O-].[Na+].[Na+] | 87.7 | 899 | 1870
C[C@H](O)C(=O)[O-].[Na+] | 46.8 | 953 | 3220
O=C([O-])CC(=O)[O-].[Na+].[Na+] [DISODIUM MALONATE] | 26.3 | 793 | –
CC(=O)C(=O)O [PYRUVATE SODIUM] | 106 | 787 | –
CC(=O)[O-].[Na+] [SODIUM ACETATE] | 36 | 7.3 | –
O=C([O-])c1ccccc1.[Na+] [SODIUM BENZOATE] | 24.4 | 1270 | –
CCCC(=O)[O-].[Na+] [SODIUM BUTYRATE] | 26.9 | 225 | 1030
O=C([O-])CC(O)(CC(=O)[O-])C(=O)[O-].[Na+].[Na+].[Na+] [SODIUM CITRATE] | 39.1 | 88.6 | –
O=C[O-].[Na+] [SODIUM FORMATE] | 35.1 | 53.5 | –
O=C([O-])/C=C\C(=O)[O-].[Na+].[Na+] [SODIUM MALEATE] | 8.6 | 8.7 | 989
O=C([O-])C(=O)[O-].[Na+].[Na+] [SODIUM OXALATE] | 37.7 | 67.7 | –
CCC(=O)[O-].[Na+] [SODIUM PROPIONATE] | 51.5 | 404 | 960
CCCCC(=O)[O-].[Na+] [SODIUM VALERATE] | 94 | 42.8 | 257

Source: ChEMBL document CHEMBL1153396, “Carbonic anhydrase inhibitors. Inhibition of the beta-class enzymes from the fungal pathogens Candida albicans and Cryptococcus neoformans with aliphatic and aromatic carboxylates” (Bioorg Med Chem, 2009)
